Each block holds one compound with its values, some of them ahead of it. Square brackets hold non-standard residues; d marks the D form. Peptide text beside a SMILES is read from it. * marks the point of attachment. X1 = CC(=O)N[C@@H]1[C@@H](O[C@@H]2O[C@H](CO)[C@H](O)[C@H](O)[C@H]2O)[C@@H](O)[C@@H](CO[C@@H]2O[C@H](CO)[C@@H](O[C@@H]3O[C@H](CO)[C@H](O)[C@H](O[C@]4(C(=O)O)C[C@H](O)[C@@H](NC(C)=O)[C@H]([C@H](O)[C@H](O)CO)O4)[C@H]3O)[C@H](O[C@@H]3O[C@@H](C)[C@@H](O)[C@@H](O)[C@@H]3O)[C@H]2NC(C)=O)O[C@@H]1*; Phe(4-CH2SO3H) = N[C@@H](Cc1ccc(CS(=O)(=O)O)cc1)C(=O)O; Mca = COc1ccc2c(CC(=O)*)cc(=O)oc2c1
Legend:
[1] = test system: leukocyte rolling and arrest on substrates coated with ICAM-1 and E-selectin; test: In vitro flow assay on ICAM-1/E-selectin substrate under shear; format: cell-based, human; settings: concentrations as high as 30 μM
Procedure, shortened: (§1)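 Aminosilanized glass was coated with human ICAM-1-Fc plus P- or E-selectin-Fc (5 μg/mL, 1 h). Human blood cells from healthy donors were density-separated and suspended in HEPES-buffered salt solution. Cells were exposed 10 min to PBS or test compound (up to 30 μM), then perfused at 2 dynes/cm2. Video ran 2 min at 7.5 frames/s. Centroids were tracked over 10 s; < 1 μm/s counted as arrested; capture and rolling velocity scored.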

[2] = biological target: human L-selectin Fc chimera (Homo sapiens, UniProt P14151); test: Flow cytometry, L-selectin Fc chimera binding to human U937; format: cell-based; settings: read-out: IC50, inhibition of PSGL-1/L-selectin interactions; human leukocytes (human U937)
[3] = test system: leukocyte rolling in cremaster venules; test: Intravital microscopy of mouse cremaster, leukocyte rolling; format: in vivo; settings: 4 μmol/kg IV
Procedure, shortened: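 Mice under IP ketamine/xylazine/atropine were kept on a 37°C blanket. Test compound (4 μmol/kg in saline) or saline was given through a jugular cannula. The cremaster was superfused with bicarbonate-buffered saline (5% CO2 in N2). Venules 30–40 μm were viewed 15–25 min post-surgical stimulation, seven per mouse. Velocities of 5–10 rolling leukocytes per venule were tracked over 2 s; mean and median were taken.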

[4] = test system: human neutrophil and monocyte rolling and arrest on ICAM-1/P-selectin substrate; test: In vitro flow assay on ICAM-1/P-selectin substrate under shear; format: cell-based
Procedure, shortened: as §1

human P-selectin = human P-selectin (Homo sapiens, UniProt P16109); test: Biacore binding assay, human P-selectin; settings: from Kd 22 nM
[5] = test system: platelet-leukocyte aggregate formation; test: Platelet-leukocyte aggregates in mouse whole blood, dual-label flow cytometry; format: cell-based; settings: 40 μM, PAR4-activating peptide
Procedure, shortened: (§2)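 Anticoagulated whole blood was treated with 40 μM test compound at room temperature. Stimulation used PAR1-activating peptide 40 μM (human) or PAR4-activating peptide 200 μM (mouse). Staining was anti-CD42a-PE/anti-CD45-APC (human) or anti-CD41-PE/anti-CD45-APC (mouse). CD45+ neutrophils and monocytes were gated by side scatter and scored as % platelet-positive. Saline and anti-CD62P (5 μg/mL) were controls. Samples were run in triplicate.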

P-selectin [6] = test: Microarray binding of glycopeptide mimics to selectin-Ig chimeras; parameters: species or system human and mouse; settings: selectin-Ig chimeras 5-20 μg/mL, Alexa-488 anti-human IgG
[7] = test system: platelet-neutrophil binding and platelet aggregation in venules; test: TNF-α-induced venular inflammation, cremaster intravital microscopy; format: in vivo; settings: 3 hr after TNF-α; GSnP-6 4 μmol/kg IV, antibody 75 μg/mouse IV
Procedure, shortened: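 Male C57BL/6 mice, 6–8 weeks old, received intrascrotal TNF-α (0.5 μg) 3 h before cremaster preparation. Just before imaging, test compound (4 μmol/kg), anti-CD62P or saline was given via jugular cannula. Labels were Dylight 649 anti-CD42b (platelets) and Alexa 488 anti-Gr-1 (neutrophils). Venules 30–45 μm (8–10/mouse, 5 mice) were imaged over 2 min. Platelet signal was taken as AUC normalized to vessel area, reported as median integrated fluorescence.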

E-Sel-Ig = test: Biacore binding assay, E-selectin
Procedure, shortened: (§3)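 Biotinylated test glycopeptide was captured on a streptavidin-coated sensor chip at low (< 5 RU) or high (60 RU) density. P-, L- or E-selectin-Ig was applied at 2.5–60 μg/mL. Kinetic parameters were fitted to a 1:1 binding model. Affinity relative to P-Sel-Ig was estimated by comparing binding at the two capture densities.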

[8] = test system: platelet-leukocyte aggregate formation; test: Platelet-leukocyte aggregates in human whole blood, dual-label flow cytometry; format: cell-based; settings: 40 μM, PAR1-activating peptide
Procedure, shortened: as §2

[9] = Temperature- and pH-dependent stability by RP-HPLC; format: physicochemical
E-selectin Fc chimera = test: Flow cytometry, E-selectin Fc chimera binding to leukocytes; format: cell-based, human and mouse; settings: GSnP-6 0 - 30 μM
Procedure, shortened: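 Cells were heparinized mouse blood (cardiac puncture), citrated human blood, or cultured U937. They were incubated with test compound (0–30 μM) and species-matched selectin Fc chimera (2 μg/mL), then PE anti-Fc (1:100). Read-out was flow-cytometric MFI, expressed as percent inhibition versus PBS control, in triplicate. KPL1 and 4RA10 anti-PSGL-1 antibodies served as specificity checks.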

mouse P-selectin = mouse P-selectin (Mus musculus, UniProt Q01102); test: Biacore binding assay, mouse P-selectin; settings: printed as fold lower
L-Sel-Ig = test: Biacore binding assay, L-selectin
Procedure, shortened: as §3

[10] = test system: human platelet-monocyte aggregation; settings: cited from earlier work
P-selectin [11] = settings: P-selectin inhibitor; cited from earlier work
[12] = Biacore, compared with P-selectin
[13] = fold lower, densities < 5 RU vs 60 RU

IC50 [2]: ~30 µM
IC50 ([4]; read-out: IC50, inhibition of neutrophil capture in shear flow, human neutrophils, 2 dynes/cm^2): 5 µM
experimental interaction energy with P-selectin (human P-selectin): -43.9 kJ/mol
binding to E-selectin (in words) (E-Sel-Ig; [12]): lower affinity
affinity of E-Sel-Ig for immobilized GSnP-6 relative to P-Sel-Ig (E-Sel-Ig; [13]): ~ 25 fold
stability at low pH ([9]; pH 5, T = 37°C): without observed degradation products
stability at high temperature ([9]; pH 7.5, T = 60°C): without observed degradation products
inhibition of E-selectin interactions (in words) (E-selectin Fc chimera): not observed
Kd to murine P-selectin relative to human P-selectin (mouse P-selectin): ~ 9 fold
binding to L-selectin (in words) (L-Sel-Ig; [12]): lower affinity
affinity of L-Sel-Ig for immobilized GSnP-6 relative to P-Sel-Ig (L-Sel-Ig; [13]): ~ 25 fold
Structure (SMILES): COc1ccc2c(CC(=O)NCCCC[C@H](N)C(=O)N[C@@H](CCC(=O)O)C(=O)N[C@@H](Cc3ccc(CS(=O)(=O)O)cc3)C(=O)N[C@@H](CCC(=O)O)C(=O)N[C@@H](Cc3ccc(CS(=O)(=O)O)cc3)C(=O)N[C@@H](CC(C)C)C(=O)N[C@@H](CC(=O)O)C(=O)N[C@@H](Cc3ccc(CS(=O)(=O)O)cc3)C(=O)N[C@@H](CC(=O)O)C(=O)N[C@@H](Cc3ccccc3)C(=O)N[C@@H](CC(C)C)C(=O)N3CCC[C@H]3C(=O)N[C@@H](CCC(=O)O)C(=O)N[C@H](C(=O)N[C@@H](CCC(=O)O)C(=O)N3CCC[C@H]3C(=O)N[C@@H](CC(C)C)C(=O)O)[C@@H](C)O[C@H]3O[C@H](CO[C@@H]4O[C@H](CO)[C@@H](O[C@@H]5O[C@H](CO)[C@H](O)[C@H](O[C@]6(C(=O)O)C[C@H](O)[C@@H](NC(C)=O)[C@H]([C@H](O)[C@H](O)CO)O6)[C@H]5O)[C@H](O[C@@H]5O[C@@H](C)[C@@H](O)[C@@H](O)[C@@H]5O)[C@H]4NC(C)=O)[C@H](O)[C@H](O[C@@H]4O[C@H](CO)[C@H](O)[C@H](O)[C@H]4O)[C@H]3NC(C)=O)cc(=O)oc2c1 [GSnP-6] (H-K(Mca)E[Phe(4-CH2SO3H)]E[Phe(4-CH2SO3H)]LD[Phe(4-CH2SO3H)]DFLPET(X1)EPL-OH; N-terminus and C-terminus assumed)
leukocyte rolling and arrest on ICAM-1 and E-selectin (in words) [1]: did not perturb
increase in median rolling velocities vs saline [3]: 2 fold
mean leukocyte rolling velocity ([3]; 15-25 min after surgical stimulation): 74.9 ± 3.4 μm/s
inhibition of rolling and arrest ([4]; 6 μM, human neutrophils and monocytes): 80%
inhibition of platelet-monocyte aggregate formation [5]: 47%
inhibition of platelet-neutrophil aggregate formation [5]: 42%
microarray binding to P-selectin (in words) (P-selectin [6]): bound to P-selectin more strongly than to E- or L-selectin
platelet accumulation, median integrated platelet fluorescence (in words) [7]: limited platelet signal
platelet aggregation and platelet-PMN binding (in words) [7]: significantly reduced
inhibition of platelet-monocyte aggregate formation [8]: 72%
inhibition of platelet-neutrophil aggregate formation [8]: 65%

Structure (SMILES): O=C(O)c1c(O)c(Cc2ccc(Cl)cc2)nc2c3c(ccc12)CCCC3 [PSI-697]
inhibition of human platelet-monocyte aggregation (in words) [10]: only weakly inhibits
Kd (P-selectin [11]): ~200 µM

Reference: publication PMC4423566 (Nature communications, 2015)
